What was measured:
[1] = tested on: Rattus norvegicus; assay: Biodistribution in uterus / spleen, muscle, lungs of immature female rat after 5 hour administration of 3 micro Ci (111 kBq) in the absence of 60 microg estradiol; assay type: ADME, organism-based; settings: in vivo
Procedure, shortened: (§1)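 Immature female Long Evans rats (21–24 days, 45–70 g), 3–5 per group, unanesthetized in retention cages, given 3 μCi (111 kBq) 125I-labeled steroid by lateral tail vein. Vehicle: ethanol diluted with saline containing 1% Tween-80, final ethanol 9%. +E2 group co-injected 60 μg unlabeled estradiol (1 h only). Killed under ether; tissues KCl-washed, weighed, gamma-counted. Output: %ID/g (mean, SE) and uterus to blood or nontarget (muscle, spleen, lungs) ratios.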

[2] = tested on: Rattus norvegicus; assay: Biodistribution in muscle of immature female rat after 5 hour administration of 3 micro Ci (111 kBq) in the absence of 60 microg estradiol; assay type: ADME, organism-based, Muscle tissue; settings: in vivo
Procedure, shortened: (§2)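 Immature female Long Evans rats (21–24 days, 45–70 g), three to five per group, given 125I-labeled steroid (3 μCi, 111 kBq) by lateral tail vein without anesthesia. Vehicle: ethanol diluted in saline with 1% Tween-80, final ethanol 9%, 0.22 μm filtered. +E2 groups received 60 μg unlabeled estradiol co-injected. Killed under ether at set times; tissues KCl-washed, blotted, weighed, gamma counted; %ID/g, mean with SE.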

[3] = tested on: Rattus norvegicus; assay: Biodistribution in blood of immature female rat after 1 hr administration of 3 micro Ci (111 kBq) in the absence of 60 microg estradiol; assay type: ADME, organism-based; settings: in vivo
Procedure, shortened: (§3)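 Immature female Long Evans rats (21–24 days, 45–70 g), unanesthetized in retention cages, given 3 µCi (111 kBq) 125I-labeled steroid i.v. via lateral tail vein. Vehicle was ethanol diluted in saline containing 1% Tween-80, giving 9% ethanol final. The blocking group received 60 µg unlabeled estradiol co-injected. Rats were killed under ether by axillary bleeding, and tissues were KCl-washed and gamma-counted. Data are %ID/g, mean ± SE, n=3–5.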

[4] = tested on: Rattus norvegicus; assay: Biodistribution in blood of immature female rat after 12 hour administration of 3 micro Ci (111 kBq) in the absence of 60 microg estradiol; assay type: ADME, organism-based; settings: in vivo; procedure, shortened: as §3
[5] = tested on: Rattus norvegicus; assay: Biodistribution in lungs of immature female rat after 3 hour administration of 3 micro Ci (111 kBq) in the absence of 60 microg estradiol; assay type: ADME, organism-based, Lung; settings: in vivo; procedure, shortened: as §2
[6] = tested on: Rattus norvegicus; assay: Biodistribution in thyroid of immature female rat after 3 hour administration of 3 micro Ci (111 kBq) in the absence of 60 microg estradiol; assay type: ADME, organism-based, Thyroid gland; settings: in vivo; procedure, shortened: as §2
[7] = biological target: T1, Estrogen receptor (Mus musculus) (UniProt O08537+P19785); assay: Relative binding affinity (RBA) for murine cytoplasmic estrogen receptor at 4C for 2 hr; assay type: protein assay
T1 sequence (O08537 whole entry, looked up): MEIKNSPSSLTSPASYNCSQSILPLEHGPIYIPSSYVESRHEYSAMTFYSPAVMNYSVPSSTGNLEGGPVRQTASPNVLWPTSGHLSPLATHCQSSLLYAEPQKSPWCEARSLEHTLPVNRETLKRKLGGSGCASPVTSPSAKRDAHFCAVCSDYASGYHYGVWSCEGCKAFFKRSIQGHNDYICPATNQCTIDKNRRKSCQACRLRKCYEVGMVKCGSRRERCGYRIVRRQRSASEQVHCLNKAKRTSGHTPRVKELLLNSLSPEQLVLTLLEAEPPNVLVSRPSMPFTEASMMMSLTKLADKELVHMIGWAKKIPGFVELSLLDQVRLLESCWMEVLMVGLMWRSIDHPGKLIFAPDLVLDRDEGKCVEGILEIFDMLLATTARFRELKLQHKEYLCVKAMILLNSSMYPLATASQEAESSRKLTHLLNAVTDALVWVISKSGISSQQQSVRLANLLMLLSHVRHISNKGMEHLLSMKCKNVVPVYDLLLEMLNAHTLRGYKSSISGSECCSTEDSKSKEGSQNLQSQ
T1 sequence (P19785 whole entry, looked up): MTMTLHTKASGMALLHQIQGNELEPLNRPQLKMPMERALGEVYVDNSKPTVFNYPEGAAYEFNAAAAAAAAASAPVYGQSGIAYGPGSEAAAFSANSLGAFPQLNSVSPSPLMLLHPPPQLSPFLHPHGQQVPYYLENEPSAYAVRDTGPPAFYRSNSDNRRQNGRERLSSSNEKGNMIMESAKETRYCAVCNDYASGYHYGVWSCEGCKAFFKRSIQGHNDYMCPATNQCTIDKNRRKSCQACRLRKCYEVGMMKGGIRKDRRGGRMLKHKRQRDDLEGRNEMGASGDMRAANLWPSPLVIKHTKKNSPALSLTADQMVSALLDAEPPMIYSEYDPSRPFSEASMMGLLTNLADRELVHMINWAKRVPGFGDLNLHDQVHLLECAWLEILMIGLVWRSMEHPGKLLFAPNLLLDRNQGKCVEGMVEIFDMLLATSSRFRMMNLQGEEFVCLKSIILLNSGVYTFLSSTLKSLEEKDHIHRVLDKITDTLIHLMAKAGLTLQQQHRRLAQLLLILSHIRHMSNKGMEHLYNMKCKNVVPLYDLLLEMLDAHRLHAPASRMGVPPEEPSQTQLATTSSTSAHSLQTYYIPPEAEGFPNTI
Procedure, shortened: (§4)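 Murine uterine cytoplasmic extract incubated 2 h at 4 °C or at 25 °C with 20 nM [3H]estradiol and competitors at 2 nM–20 μM. RBA is taken as 100 × the ratio of competitor to unlabeled estradiol concentration needed for 50% competition of specific [3H]estradiol binding.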

[8] = tested on: Rattus norvegicus; assay: Biodistribution in uterus / spleen, muscle, lungs of immature female rat after 1 hr administration of 3 micro Ci (111 kBq) in the presence of (+E2); assay type: ADME, organism-based; settings: in vivo
Procedure, shortened: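 Same in vivo procedure: immature female Long Evans rats (21–24 days), three to five per group, 3 μCi (111 kBq) tracer i.v. via tail vein in 9% ethanol/saline/1% Tween-80, ± 60 μg estradiol co-injected at 1 h. Uterus %ID/g (gamma counting) divided by blood, or by nontarget organ (muscle, spleen, lungs), %ID/g to give ratios.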

[9] = tested on: Rattus norvegicus; assay: Biodistribution in fat of immature female rat after 5 hour administration of 3 micro Ci (111 kBq) in the absence of 60 microg estradiol; assay type: ADME, organism-based, Adipose tissue; settings: in vivo; procedure, shortened: as §3
[10] = tested on: Rattus norvegicus; assay: Biodistribution in thyroid of immature female rat after 1 hr administration of 3 micro Ci (111 kBq) in the absence of 60 microg estradiol; assay type: ADME, organism-based, Thyroid gland; settings: in vivo; procedure, shortened: as §2
[11] = tested on: Rattus norvegicus; assay: Biodistribution in kidney of immature female rat after 12 hour administration of 3 micro Ci (111 kBq) in the absence of 60 microg estradiol; assay type: ADME, organism-based; settings: in vivo; procedure, shortened: as §3
[12] = tested on: Rattus norvegicus; assay: Biodistribution in lungs of immature female rat after 12 hour administration of 3 micro Ci (111 kBq) in the absence of 60 microg estradiol; assay type: ADME, organism-based, Lung; settings: in vivo; procedure, shortened: as §2
[13] = tested on: Rattus norvegicus; assay: Biodistribution in liver of immature female rat after 5 hour administration of 3 micro Ci (111 kBq) in the absence of 60 microg estradiol; assay type: ADME, organism-based; settings: in vivo; procedure, shortened: as §3
[14] = tested on: Rattus norvegicus; assay: Biodistribution in liver of immature female rat after 1 hr administration of 3 micro Ci (111 kBq) in the presence of (+E2); assay type: ADME, organism-based; settings: in vivo; procedure, shortened: as §3
[15] = biological target: T1, Estrogen receptor (Mus musculus); assay: Relative binding affinity (RBA) for murine cytoplasmic estrogen receptor at 25 degree C for 2 hr; assay type: protein assay; procedure, shortened: as §4
[16] = tested on: Rattus norvegicus; assay: Biodistribution in fat of immature female rat after 1 hr administration of 3 micro Ci (111 kBq) in the presence of (+E2); assay type: ADME, organism-based, Adipose tissue; settings: in vivo; procedure, shortened: as §3
[17] = tested on: Rattus norvegicus; assay: Biodistribution in kidney of immature female rat after 1 hr administration of 3 micro Ci (111 kBq) in the presence of (+E2); assay type: ADME, organism-based; settings: in vivo; procedure, shortened: as §3
[18] = tested on: Rattus norvegicus; assay: Biodistribution in uterus / spleen, muscle, lungs of immature female rat after 3 hour administration of 3 micro Ci (111 kBq) in the absence of 60 microg estradiol; assay type: ADME, organism-based; settings: in vivo; procedure, shortened: as §1
[19] = biological target: T1, Estrogen receptor (Mus musculus); assay: Relative binding affinity (RBA) for murine cytoplasmic estrogen receptor at 4C for 18 hr; assay type: protein assay
Procedure, shortened: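 Competitive binding on murine uterine cytoplasmic extract with 20 nM [3H]estradiol and competitor steroids at 2 nM–20 μM, incubated 18 h at 0–4 °C. RBA = 100 × ratio of […] concentration giving 50% competition for specific binding. Mean of three experiments with SD.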

[20] = tested on: Rattus norvegicus; assay: Biodistribution in muscle of immature female rat after 1 hr administration of 3 micro Ci (111 kBq) in the presence of (+E2); assay type: ADME, organism-based, Muscle tissue; settings: in vivo; procedure, shortened: as §2
[21] = tested on: Rattus norvegicus; assay: Biodistribution in spleen of immature female rat after 12 hour administration of 3 micro Ci (111 kBq) in the absence of 60 microg estradiol; assay type: ADME, organism-based; settings: in vivo; procedure, shortened: as §2
[22] = tested on: Rattus norvegicus; assay: Biodistribution in liver of immature female rat after 1 hr administration of 3 micro Ci (111 kBq) in the absence of 60 microg estradiol; assay type: ADME, organism-based; settings: in vivo; procedure, shortened: as §3
[23] = tested on: Rattus norvegicus; assay: Biodistribution in thyroid of immature female rat after 12 hour administration of 3 micro Ci (111 kBq) in the absence of 60 microg estradiol; assay type: ADME, organism-based, Thyroid gland; settings: in vivo; procedure, shortened: as §2
[24] = tested on: Rattus norvegicus; assay: Biodistribution in kidney of immature female rat after 1 hr administration of 3 micro Ci (111 kBq) in the absence of 60 microg estradiol; assay type: ADME, organism-based; settings: in vivo; procedure, shortened: as §3
[25] = tested on: Rattus norvegicus; assay: Biodistribution in muscle of immature female rat after 12 hour administration of 3 micro Ci (111 kBq) in the absence of 60 microg estradiol; assay type: ADME, organism-based, Muscle tissue; settings: in vivo; procedure, shortened: as §2
[26] = tested on: Rattus norvegicus; assay: Biodistribution in muscle of immature female rat after 3 hour administration of 3 micro Ci (111 kBq) in the absence of 60 microg estradiol; assay type: ADME, organism-based, Muscle tissue; settings: in vivo; procedure, shortened: as §2
[27] = tested on: Rattus norvegicus; assay: Biodistribution in lungs of immature female rat after 1 hr administration of 3 micro Ci (111 kBq) in the absence of 60 microg estradiol; assay type: ADME, organism-based, Lung; settings: in vivo; procedure, shortened: as §3
[28] = tested on: Rattus norvegicus; assay: Biodistribution in thyroid of immature female rat after 1 hr administration of 3 micro Ci (111 kBq) in the presence of (+E2); assay type: ADME, organism-based, Thyroid gland; settings: in vivo; procedure, shortened: as §2
[29] = tested on: Rattus norvegicus; assay: Biodistribution in spleen of immature female rat after 3 hour administration of 3 micro Ci (111 kBq) in the absence of 60 microg estradiol; assay type: ADME, organism-based; settings: in vivo; procedure, shortened: as §2

Structure (SMILES) | ID/g [2] | ID/g [3] | ID/g [4] | ID/g [5] | ID/g [6] | RBA [7] | ID/g [9] | ID/g [10] | ID/g [11] | ID/g [12] | ID/g [13] | ID/g [14] | RBA [15] | ID/g [16] | ID/g [17] | RBA [19] | ID/g [20] | ID/g [21] | ID/g [22] | ID/g [23] | also measured
C[C@]12CC[C@@H]3c4ccc(O)c(F)c4CC[C@H]3[C@@H]1CC[C@@]2(O)/C=C/I | 0.14% | 0.78% | 0.16% | 0.57% | 128% | 58.7 | 1.67% | 71.61% | 0.08% | 0.1% | 1.21% | 3.06% | 29.1 | 1.14% | 0.87% | 55.9 | 0.58% | 0.1% | 2.91% | 385% | uterus to nontarget tissue ratio [1]: 10.41%; uterus-to-nontarget tissue uptake ratio [8]: 1.17%; Uterus to nontarget tissue (spleen, muscle, lungs) uptake ratio [18]: 11.38%; ID/g [24]: 0.93%; ID/g [25]: 0.06%; ID/g [26]: 0.31%; ID/g [27]: 0.89%; ID/g [28]: 65.69%; ID/g [29]: 0.36%
C[C@]12CC[C@@H]3c4cc(F)c(O)cc4CC[C@H]3[C@@H]1CC[C@@]2(O)/C=C\I | 0.14% | 0.61% | 0.17% | 0.39% | 75.3% | 40.1 | 1.13% | 39% | 0.14% | 0.12% | 1.16% | 2.58% | 99 | 2.88% | 0.65% | 53.7 | 2.16% | 0.17% | 2.25% | 365% | uterus to nontarget tissue ratio [1]: 18.05%; uterus-to-nontarget tissue uptake ratio [8]: 0.51%; Uterus to nontarget tissue (spleen, muscle, lungs) uptake ratio [18]: 17.64%; ID/g [24]: 0.88%; ID/g [25]: 0.05%; ID/g [26]: 0.28%; ID/g [27]: 0.81%; ID/g [28]: 36.11%; ID/g [29]: 0.29%
C[C@]12CC[C@@H]3c4cc(F)c(O)cc4CC[C@H]3[C@@H]1CC[C@@]2(O)/C=C/I | 0.28% | 0.53% | 0.08% | 0.48% | 39.1% | 30.4 | 2.39% | 27% | 0.06% | 0.1% | 2.12% | 3.86% | 5.3 | 2.93% | 0.66% | 6.2 | 0.54% | 0.05% | 3.95% | 163% | ID/g [24]: 0.87%; ID/g [25]: 0.03%; ID/g [26]: 0.37%; ID/g [27]: 1%; ID/g [28]: 22%; ID/g [29]: 0.32%
C[C@]12CC[C@@H]3c4ccc(O)c(F)c4CC[C@H]3[C@@H]1CC[C@@]2(O)/C=C\I | 0.38% | 0.71% | 0.24% | 0.85% | 87.39% | 47.4 | 1.71% | 42.2% | 0.74% | 0.8% | 1.64% | 3.04% | 203 | 3.41% | 0.85% | 66.9 | 0.51% | 0.43% | 3.49% | 488% | uterus to nontarget tissue ratio [1]: 28.59%; uterus-to-nontarget tissue uptake ratio [8]: 1.21%; Uterus to nontarget tissue (spleen, muscle, lungs) uptake ratio [18]: 12.16%; ID/g [24]: 1.87%; ID/g [25]: 0.37%; ID/g [26]: 0.82%; ID/g [27]: 1.89%; ID/g [28]: 50.6%; ID/g [29]: 0.48%

Reference: ChEMBL document CHEMBL1126849, “Synthesis of A-ring fluorinated derivatives of (17 alpha,20E/Z)-[125I]iodovinylestradiols: effect on receptor binding and receptor-mediated target tissue uptake” (J Med Chem, 1993)
